Compound activity from PubChem.
A selection: hits, their analogues and other compounds. The true share with any hit is near 1.7%.
MEX-5 binding = C. elegans MEX-5 TCR-2 RNA binding activity; MEX-5/FITC-TCR2 RNA binding, fluorescence polarization; active compounds read low; activity score (negative = inhibition of binding), % at 10 µM; AID 1832; hit rate 0.38% among 300,000;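 active = inhibition past about -25% in most replicates, and total fluorescence under double the plate's negative control median, limit read from the data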;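 also: 0% = DMSO and -100% = 5 µM competing unlabeled TCR2 RNA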
Target sequence (Q9XUB2 whole entry, looked up): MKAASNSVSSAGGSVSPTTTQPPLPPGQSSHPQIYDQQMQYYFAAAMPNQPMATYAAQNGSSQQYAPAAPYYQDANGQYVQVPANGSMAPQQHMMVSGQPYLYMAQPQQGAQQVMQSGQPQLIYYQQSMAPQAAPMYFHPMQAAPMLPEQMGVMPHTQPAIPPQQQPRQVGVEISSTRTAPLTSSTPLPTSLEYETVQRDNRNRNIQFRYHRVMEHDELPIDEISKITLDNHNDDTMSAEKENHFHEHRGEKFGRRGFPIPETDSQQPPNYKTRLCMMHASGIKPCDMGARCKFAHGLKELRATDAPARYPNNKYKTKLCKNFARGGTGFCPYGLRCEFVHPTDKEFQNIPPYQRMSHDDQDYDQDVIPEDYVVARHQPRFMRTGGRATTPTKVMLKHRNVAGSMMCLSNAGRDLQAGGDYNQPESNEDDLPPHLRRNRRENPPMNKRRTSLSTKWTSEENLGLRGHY
ZTA DNA inh = blocks Epstein-Barr virus ZTA, an EBNA-1 counter-screen | ZTA-DNA binding, fluorescence polarization | P03206 | hit rate 0.15% among 320,000 | inhibition, % at 11 µM; in the data active = inhibition above about 33%
EBNA-1 inhibitor = blocks EBNA-1 binding to DNA; EBNA-1 DNA binding, fluorescence polarization; hit rate 0.34% among 300,000; inhibition, % at 14.8 µM; in the data active = inhibition above about 28%
NS3 helicase inh = HCV NS3 helicase inhibition | NS3 helicase DNA unwinding, Cy5 molecular beacon fluorescence | inhibition, % at 10.9 µM | hit rate 0.56% among 290,000;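 active = inhibition above the mean of all tested compounds plus 3 SD, set per campaign, cut at about 35% in these data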;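 also: 0% = DMSO wells and 100% = thioflavine S control wells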
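Assay system – hepatitis C virus NS3 helicase domain fragment enzyme · Buffer or medium – MOPS pH 6.5, MgCl2, DTT, Tween20, BSA · Reagent – Cy5/quencher beacon DNA duplex and ATP to start · Compound – single 10.9 µM dose · Timing – 1 h at 25 °C · Technique – Cy5 beacon fluorescence read at start and 1 h · Measure – % inhibition of unwinding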
EBV gp42 block = EBV gp42 inhibition. Q1HVG2. Fluorescence polarization binding assay, mP read-out. inhibition, % (tested at 21.74 µM). hit rate 0.42% among 220,000. AID 1085; in the data active = inhibition above about 50%
core dimer inh = HCV core protein dimerization inhibition. TR-FRET GST/Flag-core106 dimerization, 1536-well. inhibition, % at 5 µM. hit rate 0.33% among 300,000;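 active = inhibition above the mean of all tested compounds plus 3 SD, set per screening campaign, cut at about 45% in these data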
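System: GST-tagged and Flag-tagged HCV core protein residues 1-106 / Input: core106 proteins, GST 13.5 nM and Flag 17 nM / Buffer or medium: KF-containing HEPES buffer, pH 7.45, DTT, CHAPS, BSA / Probe or stimulus: Eu-anti-GST and XL665-anti-Flag labelled anti-tag antibodies / Schedule: 4 h, 22.5 °C incubation / Technique: TR-FRET 671 and 617 nm emission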
NS3 hel confirm = HCV NS3 helicase inhibition, confirmation assay | shares compounds with NS3 helicase inh | NS3 helicase DNA unwinding, Cy5 molecular beacon fluorescence | inhibition, % at 10.9 µM | hit rate 31% among 1,600;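 active = inhibition above the mean of all tested compounds plus 3 SD, cutoff set per campaign, cut at about 36% in these data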
DNA FID counter = displaces DNA intercalator in HCV helicase counter-screen. shares compounds with NS3 helicase inh. DNA fluorescent intercalator displacement, fluorescence. inhibition, % at 7.9 µM. hit rate 4% among 1,600. AID 1945; in the data active = inhibition above about 37%;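 also: 0% = vehicle and 100% = reference compound; higher means more displacement of ethidium bromide from the DNA hairpin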
FID counter DR = DNA intercalator displacement in dose response; IC50, µM; fluorescent intercalator displacement from DNA, fluorescence; 120 tested, under 10 active; shares compounds with NS3 helicase inh; call rule not given here
The depositor's hits bear a star.

For CCOc1ccc(-c2cc(C(=O)NCCCN3CCCC3)c3ccccc3n2)cc1 the results were MEX-5 binding -2.9, ZTA DNA inh -15.0, EBNA-1 inhibitor -2.6, NS3 helicase inh -66.6 and core dimer inh -3.1.
Screening Cc1cccc(C)c1NC(=O)CN(C)C(=O)c1ccc2nc[nH]c2c1 returned MEX-5 binding -4.2, ZTA DNA inh 12.6, EBNA-1 inhibitor 1.1 and core dimer inh 1.0.
For CC(/C=C1\SC(=S)N(CCCC(=O)Nc2ccc(C(=O)O)c(O)c2)C1=O)=C\c1ccccc1 the results were MEX-5 binding -5.6, ZTA DNA inh 22.9, EBNA-1 inhibitor 17.5, NS3 helicase inh 73.0*, EBV gp42 block 15.3, core dimer inh 20.3, NS3 hel confirm 72.8* and DNA FID counter 69.2*.
`CC(CC(=O)NC1CCCCC1)S(=O)(=O)c1ccc2c(c1)NC(=O)CO2` (stereo unspecified) gave MEX-5 binding 1.7, ZTA DNA inh -3.6, EBNA-1 inhibitor -0.6, NS3 helicase inh 37.6*, core dimer inh -10.3, NS3 hel confirm -19.8 and DNA FID counter -2.1.
O=C(N=C1SC2CS(=O)(=O)CC2N1Cc1ccc(F)cc1)C1CCCO1 (stereo unspecified) was read as MEX-5 binding 1.1, ZTA DNA inh -13.2, EBNA-1 inhibitor 1.3, NS3 helicase inh -3.2 and core dimer inh -3.8.
For COc1cc(C2C(C(=O)c3ccc(C)o3)=C(O)C(=O)N2c2cc(C)on2)ccc1OCc1ccccc1 (stereo unspecified) the results were MEX-5 binding 1.8, ZTA DNA inh 12.2, EBNA-1 inhibitor 4.0, NS3 helicase inh 84.5*, core dimer inh 13.3, NS3 hel confirm 187.7*, DNA FID counter -26.3 and FID counter DR >79.4.
O=C1CC(c2ccc(Cl)cc2)CC(=O)C1CS(=O)(=O)c1ccccc1 (stereo unspecified) was read as MEX-5 binding -0.8, ZTA DNA inh -19.9, EBNA-1 inhibitor -7.4, NS3 helicase inh 36.2*, EBV gp42 block -1.1, core dimer inh 6.1, NS3 hel confirm 69.6* and DNA FID counter -13.7.
`Cc1cccc(NS(=O)(=O)c2nnc(NC(=O)c3ccc(C)c(C)c3)s2)c1` gave ZTA DNA inh -6.2, EBNA-1 inhibitor -4.3, NS3 helicase inh -2.2 and core dimer inh 13.8.
For CC(NC(=O)c1ccc(S(=O)(=O)NCc2ccco2)cc1)c1ccc(F)cc1 (stereo unspecified) the results were ZTA DNA inh -4.2.
For N=c1c(S(=O)(=O)c2ccc(Cl)cc2)cc2c(=O)n3ccccc3nc2n1Cc1ccco1 the results were MEX-5 binding -8.8, ZTA DNA inh -8.6, EBNA-1 inhibitor -5.2, NS3 helicase inh 44.8*, core dimer inh 35.4, NS3 hel confirm 69.7* and DNA FID counter 48.4*.
Screening CCS(=O)(=O)C1=NN2C(=N)/C(=C\c3ccc(SCc4ccco4)o3)C(=O)N=C2S1 returned MEX-5 binding -15.7, NS3 helicase inh 36.7*, EBV gp42 block -62.8, NS3 hel confirm 65.4* and DNA FID counter 22.4.
For O=C(NCC1CCCCC1)c1cc2ccccc2cc1O the results were MEX-5 binding 0.3, ZTA DNA inh -18.0, EBNA-1 inhibitor -0.4, NS3 helicase inh 10.3 and core dimer inh 3.8.
Screening COc1cccc(C(=O)Nc2nnc(S(=O)(=O)Nc3cccc(C)c3)s2)c1 returned MEX-5 binding 0.7, ZTA DNA inh 13.8, EBNA-1 inhibitor 0.1, NS3 helicase inh 45.7*, core dimer inh -5.4, NS3 hel confirm 19.0 and DNA FID counter 11.5.
Screening CSc1nsc(SCC(=O)Nc2cccc(C(=O)O)c2)n1 returned MEX-5 binding -0.8, ZTA DNA inh -3.7, EBNA-1 inhibitor 5.4, NS3 helicase inh -5.4 and core dimer inh 5.0.
